Test results published in ChEMBL document CHEMBL1123170, “Drug design via pharmacophore identification. Dopaminergic activity of 3H-benz[e]indol-8-amines and their mode of interaction with the dopamine receptor” (1986).
Calls of active or inactive are those of the source. The calls are words filed in the database; no cut-off is given here.

Assays:
Rattus norvegicus [1] = assay: Contralateral turning characteristic of dopamine agonist was measured in rat at 10 Sc mg/kg dose; format: functional
Procedure, shortened: (§1)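 Male Sprague-Dawley rats with unilateral 6-OHDA nigrostriatal lesions, groups of 4-5, reused at least 1 week apart. Dosed po or sc as stated, placed at once in a rotometer, and rotation recorded continuously until it stopped. Readout is total contralateral turns (mean ± SEM). Doses given as base.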

Rattus norvegicus [2] = assay: Contralateral turning characteristic of dopamine agonist was measured in rat at 10 Po mg/kg dose; format: functional; procedure, shortened: as §1
Mus musculus = assay: Compound was tested for its ability to antagonize the catalepsy produced in mice after sc administration; format: functional
Procedure, shortened: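 Male Swiss albino mice (21-25 g), groups of 10-12. Reserpine 5 mg/kg ip given 17 h before sc test drug. Catalepsy checked before dosing and at 0.5, 1, 2, 3.5 and 5 h: mouse placed on a rubber stopper (5 cm diameter, 2.5 cm high) for 3 min; staying on counts as cataleptic. Quantal ED50 = dose reversing catalepsy in 50% of mice.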

Rattus norvegicus [3] = assay: Compound was evaluated for its ability to induce locomotion in rats rendered akinetic by bilateral anterolateral hyphalamic injection of 6-OHDA at 2.5 mg/kg dose after sc administration; format: functional; conditions: route subcutaneous
Procedure, shortened: (§2)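 Male Sprague-Dawley rats with 6-OHDA lesions of the anterolateral hypothalamus on both sides; tested 4 days after lesioning. Compound given sc, then rats placed in an open field. Ambulation recorded in 2-min periods across 2 h; one score = all four limbs placed in one square. Readout is the cumulative ambulation score (mean ± SEM).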

Rattus norvegicus [4] = assay: Compound was evaluated for its ability to induce locomotion in rats rendered akinetic by bilateral anterolateral hyphalamic injection of 6-OHDA at 30 mg/kg dose after sc administration; I=Inactive; format: functional, organism-based; parameters: dose 30 mg/kg; procedure, shortened: as §2
Rattus norvegicus [5] = assay: Compound was evaluated for its ability to induce locomotion in rats rendered akinetic by bilateral anterolateral hyphalamic injection of 6-OHDA at 10 Po mg/kg dose after sc administration; format: functional
Procedure, shortened: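 Male Sprague-Dawley rats with bilateral 6-OHDA lesions of the anterolateral hypothalamus were tested 4 days after lesioning, dosed, and placed in an open field. Ambulation (all four limbs placed in one square = one score) was counted over six 2-min periods within 2 h. Result is the cumulative ambulation score, mean ± SEM. Doses refer to the base.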

Rattus norvegicus [6] = assay: Contralateral turning characteristic was measured in rat at 5 po mg/kg dose; format: functional
Procedure, shortened: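 Male Sprague-Dawley rats with unilateral 6-OHDA lesions of the nigrostriatal pathway, in groups of 4-5, were reused at intervals of at least 1 week. After dosing, each rat was placed straight into a rotometer and recorded continuously until rotation ceased. Result is total contralateral turns, mean ± SEM. Doses refer to the base.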

[7] = target: Dopamine receptor (Rattus norvegicus) (UniProt P25115+P19020+P30729+P18901+P61169); assay: Dopamine receptor agonistic activity measured as Contralateral turning characteristic was measured in rat at 2.5 Sc mg/kg dose; format: functional, organism-based; procedure, shortened: as §1
Rattus norvegicus [8] = assay: Compound was evaluated for its ability to induce locomotion in rats rendered akinetic by bilateral anterolateral hyphalamic injection of 6-OHDA at 10 mg/kg dose after sc administration; format: functional; conditions: route subcutaneous; procedure, shortened: as §2
Rattus norvegicus [9] = assay: Ability to induce locomotion in rats rendered akinetic by bilateral anterolateral hyphalamic injection of 6-OHDA at 2.5 mg/kg dose after sc administration; format: functional; conditions: route subcutaneous; procedure, shortened: as §2
Rattus norvegicus [10] = assay: Effect of pretreatment with alpha-MPT on the rotational behavior induced by the compound (5 mg/kg, sc) in rats with 6-OHDA induced lesions (indicates that it acted directly on DA receptors); format: functional

In the case of CN(C)C1CCc2ccc3[nH]ccc3c2C1 (stereo not given), the Activity (Rattus norvegicus [1]) is reported as 4540, the Activity (Rattus norvegicus [2]) is reported as 4947 and the ED50 (Mus musculus) is reported as 5.8 mg/kg. The Ambulation score (Rattus norvegicus [3]) was 378.
CN(C)C1CCc2ccc3c(ccn3C)c2C1 (stereo not given) was tested, and the ED50 (Mus musculus) was over 30 mg/kg and the Ambulation score (Rattus norvegicus [4]) was “inactive”.
For CC(C)C[C@H]1C(=O)N2CCC[C@H]2[C@]2(O)O[C@](NC(=O)[C@@H]3C=C4c5cccc6[nH]c(Br)c(c56)C[C@H]4N(C)C3)(C(C)C)C(=O)N12 [BROMOCRIPTINE], the Ambulation score (Rattus norvegicus [5]) was 112, the ED50 (Mus musculus) was 2.3 mg/kg and the Activity (Rattus norvegicus [6]) was 1805.
CCCN(CCC)C1CCc2ccc3c(ccn3C)c2C1 (stereo not given) gave an ED50 (Mus musculus) of 5 mg/kg, an Activity [7] of under 300 and an Ambulation score (Rattus norvegicus [8]) of under 100.
CCCN(CCC)C1CCc2ccc3[nH]ccc3c2C1 (stereo not given) was tested, and the Ambulation score (Rattus norvegicus [9]) was 287, the ED50 (Mus musculus) was 2.3 mg/kg and the Activity (Rattus norvegicus [10]) was 3460.
